Measurements of several laboratories.
Lines come from different studies, so protocols differ.
Organism: Staphylococcus aureus
Effect on: microbial growth

| Structure (SMILES) | assay | test system | setting | MIC |
| --- | --- | --- | --- | --- |
| Cc1ccc(-c2nnc(SCC(C)O)n2-c2ccccc2)cc1 (centres unmarked) |  |  |  | 3500 µg/mL |
| CN[C@@H]1[C@@H](O[C@H]2O[C@H](CO)[C@@H](N)[C@H](O)[C@H]2O)OC2C[C@@H](N)[C@@H](O[C@H]3[C@H](O)[C@@H](O)[C@H](N)C[C@@H]3N)OC2[C@@H]1O (some centres unmarked) |  |  | 24 h | 1.25 to 2.5 µM |
| CC(C)=CCCC(C)=CC1c2c(C)nn(-c3ccccc3)c2NN1C(=O)c1ccncc1 (centres unmarked) |  | MTCC96 | 24 h | > 100 µg/mL |
| CC1CCC(C(C)C)C(OC(=O)C=Cc2ccc(O)c(O)c2)C1 (centres unmarked) | broth dilution | FDA209 |  | 4 µg/mL |
| Cc1nn(-c2ccccc2)c2c1C(c1cncs1)N(C(=O)c1ccncc1)N2 (centres unmarked) |  | MTCC96 | 24 h | 32 µg/mL |
| C=C/C=C(\C)CC[C@@H]1C[C@@H](O)CC(=O)O1 | broth dilution | ATCC6538P |  | 256 µg/mL |
| CC(O)CSc1nnc(Cn2cnc3c2c(=O)n(C)c(=O)n3C)n1-c1ccccc1 (centres unmarked) |  |  |  | 9000 µg/mL |
| O=C(N[C@H](CO)[C@H](O)c1ccc([N+](=O)[O-])cc1)C(Cl)Cl |  |  | 24 h | 5 to 10 µM |
| O=C(C=Cc1ccc(O)c(O)c1)Oc1ccccc1 | broth dilution | FDA209 |  | 16 µg/mL |
| CN[C@H](CC(C)C)C(=O)N[C@H]1C(=O)N[C@@H](CC(N)=O)C(=O)N[C@H]2C(=O)N[C@H]3C(=O)N[C@H](C(=O)N[C@H](C(=O)O)c4cc(O)cc(O)c4-c4cc3ccc4O)[C@H](O)c3ccc(c(Cl)c3)Oc3cc2cc(c3O[C@@H]2O[C@H](CO)[C@@H](O)[C@H](O)[C@H]2O[C@H]2C[C@](C)(N)[C@H](O)[C@H](C)O2)Oc2ccc(cc2Cl)[C@H]1O |  | ATCC29213 MSSA |  | 0.67 µM |
| CC(C)(C)OC(=O)N[C@@H]1CCN(c2cc(C(=O)NCC(=O)O)ccc2NC(=O)c2cc(Br)c(Br)[nH]2)C1 | broth dilution | ATCC29213 |  | > 32 µg/mL |
| Cc1nn(-c2ccccc2)c2c1C(c1ccc(Cl)cc1)N(C(=O)c1ccncc1)N2 (centres unmarked) |  | MTCC96 | 24 h | > 100 µg/mL |
| Cl.N[C@H]1CCN(c2cc(C(=O)NCC(=O)O)ccc2NC(=O)c2cc(Br)c(Br)[nH]2)C1 | broth dilution | ATCC29213 |  | > 32 µg/mL |
| Cc1nn(-c2ccccc2)c2c1C(c1ccc([N+](=O)[O-])cc1)N(C(=O)c1ccncc1)N2 (centres unmarked) |  | MTCC96 | 24 h | 64 µg/mL |
| O=C(O)[C@H]1O[C@@H](Oc2c(-c3ccc(O)c(O)c3)oc3cc(O)cc(O)c3c2=O)[C@H](O)[C@@H](O)[C@@H]1O | broth dilution |  | 16 h | > 250 µg/mL |
| Cl.O=C(O)CNC(=O)c1ccc(NC(=O)c2cc(Br)c(Br)[nH]2)c(N2CCNCC2)c1 | broth dilution | ATCC29213 |  | > 32 µg/mL |
| CC(O)CSc1nnc(-c2ccccc2)n1-c1ccccc1 (centres unmarked) |  |  |  | 2000 µg/mL |
| Cc1nn(-c2ccccc2)c2c1C(c1c[nH]c3ccccc13)N(C(=O)c1ccncc1)N2 (centres unmarked) |  | MTCC96 | 24 h | > 100 µg/mL |
| CO[C@@H]1[C@@H](OC(N)=O)[C@@H](O)[C@H](Oc2ccc3c(O)c(NC(=O)c4ccc(O)c(CC=C(C)C)c4)c(=O)oc3c2C)OC1(C)C | broth dilution | ATCC29213 |  | 0.25 µg/mL |
| O=C(C=Cc1ccc(O)c(O)c1)OCc1ccccc1 | broth dilution | FDA209 |  | 8 µg/mL |
| Cc1[nH]c(C(=O)Nc2ccc(C(=O)NCC(=O)O)cc2N2CC[C@@H](N)C2)c(Cl)c1Cl.Cl | broth dilution | ATCC29213 |  | > 32 µg/mL |
| O=c1c(O[C@@H]2O[C@H](CO)[C@@H](O)[C@H](O)[C@H]2O)c(-c2ccc(O)c(O)c2)oc2cc(O)cc(O)c12 | broth dilution |  | 16 h | > 100 µg/mL |
| Cc1[nH]c(C(=O)Nc2ccc(C(=O)NCC(=O)O)cc2N2CC[C@H](NC(=O)OC(C)(C)C)C2)c(Cl)c1Cl | broth dilution | ATCC29213 |  | > 32 µg/mL |
| CC(C)NCC(COc1cccc2ccccc12)OC(=O)C=Cc1ccc(O)c(O)c1 (centres unmarked) | broth dilution | FDA209 |  | 32 µg/mL |
| Cc1[nH]c(C(=O)Nc2ccc(C(=O)NCc3n[nH]c(=O)o3)cc2N2CCNCC2)c(Cl)c1Cl.Cl | broth dilution | ATCC29213 |  | > 32 µg/mL |
| COc1cc(Cc2cnc(N)nc2N)cc(OC)c1OC | broth dilution | FDA209 |  | 16 µg/mL |
